Reference: PubChem BioAssay AID602174 (The Scripps Research Institute Molecular Screening Center, 2012)

System: MCF7 proliferation, sulforhodamine B absorbance
Test: MCF7 cell proliferation modulation, late-stage follow-up, counter-screen for AHR activator project, absorbance (AID 602174)
Conditions: at 10 µM
How it was run: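 test system = MCF7 cells | repeats = at least three replicate wells per condition | times = 8–10 day exposure at 37 °C after 24 h attachment | compound dosing = single 10 µM test compound dose, renewed with medium every 48 h | signal = Sulforhodamine B stain, TCA-fixed cells, A490 minus 650 nm background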

SMILES | proliferation change
CCOc1ccc(-c2cc(C)n3nc(C(N)=O)cc3n2)cc1 | -20.5%
Cc1nnc(N2C(=O)c3cccc4c([N+](=O)[O-])ccc(c34)C2=O)s1 | -79%
Cn1c(C(=O)N2CCC(C(N)=O)CC2)cc2cc(Cl)ccc21 | -49.2%
Cc1nc(N)nc(Nc2ccc(Cl)cc2)c1Br | -86.8%
Cc1c(-c2ccn[nH]2)cc(NC(=O)c2ccc(Cl)cc2)c(=O)n1N | -73%
CCOC(=O)Cc1cc(-c2ccc(O)cc2)nc2ccc3ccccc3c12 | -84.8%
Cc1ccc(-c2cc(-c3cccs3)[nH]n2)c(O)c1 | -98.1%
COc1ccccc1NC(=O)c1ccc(C(=O)Nc2ccccc2OC)nc1 | -90.8%
COc1ccc(NC(=O)c2cccc3c(Br)cccc23)cc1 | -59.5%
Cc1csc(SCC(=O)Nc2ccc(Cl)cn2)n1 | -63.2%
